Test results: publication PMC11549336 (Communications Biology, 2024)

Target: recombinant Plk1 PBD (Plk1 367-603aa) (Homo sapiens, UniProt P53350)
Experiment: Peptide binding assay by isothermal titration calorimetry
Conditions: ITC; listed as pT600/pT608 peptide
Procedure, shortened: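 Protein and peptides were dialysed against 50 mM NaP, 150 mM NaCl, 0.5 mM TCEP, pH 7.5, with concentrations set by A280. ITC at 25 °C, 750 rpm stirring. […] Buffer-only controls subtracted; data fitted to a single-site model.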

recombinant Plk1 PBD (Plk1 367-603aa), sequence (P53350 367-603): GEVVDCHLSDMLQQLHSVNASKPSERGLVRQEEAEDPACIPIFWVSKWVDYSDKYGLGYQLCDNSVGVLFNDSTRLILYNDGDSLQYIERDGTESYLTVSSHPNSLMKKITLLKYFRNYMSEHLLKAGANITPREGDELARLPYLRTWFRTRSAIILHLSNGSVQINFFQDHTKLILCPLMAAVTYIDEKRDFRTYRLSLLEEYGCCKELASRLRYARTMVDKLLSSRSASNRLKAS

binding of peptide to recombinant Plk1 PBD, in words: could not detect any interaction
Substance: FRNVpTICPNPEDpTCDFARA [BubR1^596-614 (FRNVpTICPNPEDpTCDFARA)]
